This note sets out measurements from ChEMBL document CHEMBL1811864 (Bioorg Med Chem, 2011).

Data set [1] deals with T1, Transcriptional activator protein LasR (Pseudomonas aeruginosa (strain ATCC 15692 / PAO1 / 1C / PRS 101 / LMG12228)) (UniProt P25084).
T1 sequence (whole entry): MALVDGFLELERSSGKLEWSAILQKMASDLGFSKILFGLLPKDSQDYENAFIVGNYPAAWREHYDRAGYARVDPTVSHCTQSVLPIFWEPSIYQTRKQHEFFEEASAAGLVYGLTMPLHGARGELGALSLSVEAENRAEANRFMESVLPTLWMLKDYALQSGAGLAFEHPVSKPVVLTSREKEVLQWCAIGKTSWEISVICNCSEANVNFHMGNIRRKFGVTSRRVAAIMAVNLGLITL
In words: Antagonist activity at Pseudomonas aeruginosa PAO1 MW1 (pUM15) LasR assessed as inhibition of OdDHL-induced quorum sensing activation at 10 uM after 8 hrs by […] relative to untreated control. It counts as functional. A digest of the protocol: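 P. aeruginosa PAO1 MW1 (pUM15) lacks functional LasI and carries a LasR-responsive promoter driving YFP, so fluorescence is the read-out. Compounds were tested at 10 µM. […] Background from wells with no compound or AHL was subtracted. Assays were done in triplicate.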

Data set [2] relates to Escherichia coli DH5[alpha]. In words: Antagonist activity at Escherichia coli DH5alpha (pJN105L + pSC11) LasR assessed as inhibition of OdDHL-induced quorum sensing activation at 10 uM after 8 hrs by beta-galactosidase reporter gene assay relative to untreated control. It counts as functional.
Data set [3] has as its system Escherichia coli DH5[alpha]. In words: Agonist activity at Escherichia coli DH5alpha (pJN105L + pSC11) LasR at 10 uM after 8 hrs by beta-galactosidase reporter gene assay relative to OdDHL. It counts as functional. (Reporter assays use an easily measured gene product as a stand-in for the process of interest.)
Data set [4] is described as follows: Antagonist activity at Escherichia coli DH5alpha (pJN105L + pSC11) LasR assessed as inhibition of OdDHL-induced quorum sensing activation after 8 hrs by beta-galactosidase reporter gene assay. It counts as functional, Escherichia coli DH5[alpha].
In data set [5] the target is T2, Transcriptional activator protein LuxR (Aliivibrio fischeri) (UniProt P12746).
T2 sequence (whole entry): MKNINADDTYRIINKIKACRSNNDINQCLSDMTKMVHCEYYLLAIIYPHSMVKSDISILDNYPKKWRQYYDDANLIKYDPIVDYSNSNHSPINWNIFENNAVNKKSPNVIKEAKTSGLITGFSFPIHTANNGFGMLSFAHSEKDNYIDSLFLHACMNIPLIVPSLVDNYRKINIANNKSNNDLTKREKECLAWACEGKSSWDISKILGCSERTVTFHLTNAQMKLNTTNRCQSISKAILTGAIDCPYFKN
Briefly: Antagonist activity at Vibrio fischeri ESI 114 (delta-LuxI) LuxR assessed as inhibition of […]-induced quorum sensing activation at 10 uM after 8 hrs by […] relative to untreated control. It counts as functional.

In data set [6] the target is T2, Transcriptional activator protein LuxR (Aliivibrio fischeri). In words: Agonist activity at Vibrio fischeri ESI 114 (delta-LuxI) LuxR at 10 uM after 8 hrs by […] relative to […]. It counts as functional. The essentials: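 V. fischeri ESI 114 lacking LuxI synthase but keeping its native lux operon; LuxR activity read as luminescence. Compounds were screened at 10 µM alone, without native AHL. Signal was normalized to the native-ligand positive control.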

In data set [7] the target is T3, Transcriptional activator protein TraR (Agrobacterium tumefaciens) (UniProt P33905).
T3 sequence (whole entry): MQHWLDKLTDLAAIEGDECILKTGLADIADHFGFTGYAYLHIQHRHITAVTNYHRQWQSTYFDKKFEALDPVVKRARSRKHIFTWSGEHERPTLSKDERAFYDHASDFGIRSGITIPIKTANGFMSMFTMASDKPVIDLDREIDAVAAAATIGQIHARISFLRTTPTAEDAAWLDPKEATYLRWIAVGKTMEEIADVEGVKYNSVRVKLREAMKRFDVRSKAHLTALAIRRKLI
In words: Antagonist activity at Agrobacterium tumefaciens WCF (pCF372) TraR assessed as inhibition of […]-induced quorum sensing activation at 10 uM after 8 hrs by beta-galactosidase reporter gene assay relative to untreated control. It counts as functional.

Data set [8] concerns the target T3, Transcriptional activator protein TraR (Agrobacterium tumefaciens). Briefly: Agonist activity at Agrobacterium tumefaciens WCF (pCF372) TraR at 10 uM after 8 hrs by beta-galactosidase reporter gene assay relative to […]. It counts as functional.
In the next data set the test system is Pseudomonas aeruginosa. In words: Growth inhibition of Pseudomonas aeruginosa PAO1 MW1 (pUM15) at 10 uM after 4 to 16 hrs. The following applies: in vivo. It counts as organism-based. The essentials: (§1)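 Bacterial growth was monitored over the reporter gene assay time course (4–16 h) with compounds at 10 µM.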
Another data set relates to Escherichia coli. In words: Growth inhibition of Escherichia coli DH5alpha (pJN105L + pSC11) at 10 uM after 4 to 16 hrs. It counts as organism-based, DH5[alpha]. The following applies: in vivo. A digest of the protocol: as §1
The test system of the next data set is Aliivibrio fischeri. Briefly: Growth inhibition of Vibrio fischeri ESI 114 (delta-LuxI) at 10 uM after 4 to 16 hrs. It counts as organism-based. The following applies: in vivo. The essentials:
as §1

For data set [9], the system named is Agrobacterium tumefaciens. In words: Growth inhibition of Agrobacterium tumefaciens WCF (pCF372) at 10 uM after 4 to 16 hrs. The settings on record: in vivo. It counts as organism-based. A digest of the protocol:
as §1

The target of data set [10] is T1, Transcriptional activator protein LasR (Pseudomonas aeruginosa (strain ATCC 15692 / PAO1 / 1C / PRS 101 / LMG12228)). Briefly: Agonist activity at Pseudomonas aeruginosa PAO1 MW1 (pUM15) LasR at 10 uM after 8 hrs by YFP fluorescence reporter gene assay relative to OdDHL.
The target of data set [11] is T4, Transcriptional activator protein LuxR (Aliivibrio fischeri, UniProt P12746).
T4 sequence (P12746 whole entry): T2 sequence (whole entry)
Briefly: Antagonist activity at Vibrio fischeri ESI 114 (delta-LuxI) LuxR assessed as inhibition of OHHL-induced quorum sensing activation after 8 hrs by […].

A short description of data set [12]: Hydrolytic stability of the compound in Luria-Bertani medium containing Pseudomonas aeruginosa PA01 MW1 (pUM15) assessed as half life by measuring YFP fluorescence. It counts as physicochemical.
Data set [13] in a line: Agonist activity at Escherichia coli DH5alpha (pJN105L + pSC11) LasR after 8 hrs by beta-galactosidase reporter gene assay relative to OdDHL. It counts as functional, Escherichia coli DH5[alpha].
Data set [14] deals with T5, Transcriptional activator protein LasR (Pseudomonas aeruginosa (strain ATCC 15692 / PAO1 / 1C / PRS 101 / LMG12228), UniProt P25084).
T5 sequence (P25084 whole entry): T1 sequence (whole entry)
Briefly: Agonist activity at Pseudomonas aeruginosa PAO1 MW1 (pUM15) LasR after 8 hrs by YFP fluorescence reporter gene assay relative to OdDHL.

Data set [15] deals with T6, Transcriptional activator protein TraR (Agrobacterium tumefaciens, UniProt P33905).
T6 sequence (P33905 whole entry): T3 sequence (whole entry)
In words: Antagonist activity at Agrobacterium tumefaciens WCF (pCF372) TraR assessed as inhibition of OOHL-induced quorum sensing activation after 8 hrs by beta-galactosidase reporter gene assay.

Data set [16] concerns the target T4, Transcriptional activator protein LuxR. In words: Agonist activity at Vibrio fischeri ESI 114 (delta-LuxI) LuxR after 8 hrs by […] relative to […]. It counts as functional.
Data set [17] has as its target T6, Transcriptional activator protein TraR. In words: Agonist activity at Agrobacterium tumefaciens WCF (pCF372) TraR after 8 hrs by beta-galactosidase reporter gene assay relative to OOHL.
Data set [18] has as its target T5, Transcriptional activator protein LasR. In words: Agonist activity at Pseudomonas aeruginosa PAO1 MW1 (pUM15) LasR assessed as quorum sensing activation after 8 hrs by […].

Structures are written as SMILES. pEC50, pIC50: −log10 of the molar value.

The term inhibition denotes the relative decrease from the control value, in per cent. By pIC50 is commonly meant the negative decadic logarithm of the IC50, by convention in mol/L. For `CCCCCCCC(=O)N[C@H]1CCSC1=O`, the inhibition is -7% in data set [1], 64% in data set [2], 80% in [5] and 99% in [7]. The Activity was 85% in data set [3]; 0% in data set [6]; 0% in [8]; “Non-toxic” in the data set with Pseudomonas aeruginosa; “Non-toxic” with Escherichia coli; “Non-toxic” with Aliivibrio fischeri. Further, the Activity entry is “Non-toxic” in data set [9] and 0% in [10]. Further, the results for the pIC50 in data set [4] and in data set [11] were 6.85 and 6.89, respectively.
What is called half-life is the time needed for the level to fall by half in the phase considered. Turning to `CCCCCCCCCC(=O)CC(=O)N[C@H]1CCOC1=O`, the half-life in data set [12] was 48.2 h.
As a reminder, the pEC50 is the EC50 on a negative log10 scale, so that one unit is a factor of ten. For `CCCCCCCCCCCC(=O)N[C@H]1CCSC1=O`, the Activity in data set [3] is 94%; in data set [6], 0%; in data set [8], 0%; in the data set with Pseudomonas aeruginosa, “Non-toxic”; with Escherichia coli, “Non-toxic”; in the data set on Aliivibrio fischeri it was “Non-toxic”. Moreover, the figures for the Activity entry in data set [9] and in data set [10] were “Non-toxic” and 42%, respectively. The pEC50 in data set [13] is 5.72; in data set [14], 4.68. Moreover, the results for the inhibition in [5] and in data set [7] were 57% and 6%, respectively.
With `CCCCCCC(=O)N[C@H]1CCSC1=O`, the inhibition in [1] was -8%; in [2], 78%; in data set [5] it was 78%; in [7] it was 78%. Besides, the Activity in data set [3] is 8%; in [6], 0%; in data set [8] it was 0%; in the data set on Pseudomonas aeruginosa, “Non-toxic”; in the data set on Escherichia coli, “Non-toxic”; in the data set on Aliivibrio fischeri, “Non-toxic”. Further, the values for the Activity entry in [9] and in [10] were “Non-toxic” and 0%, respectively. In addition, the pIC50 in data set [4] was 6.10; in [11], 6.51; in data set [15], 5.00.
Take `O=C(Cc1cccc([N+](=O)[O-])c1)N[C@H]1CCSC1=O`: the inhibition was -7% in data set [1], 19% in [5] and 33% in data set [7]. For the same compound, the Activity in data set [3] is 82%; in [6], 21%; in data set [8], 1%; with Pseudomonas aeruginosa, “Non-toxic”; with Escherichia coli, “Non-toxic”; in the data set on Aliivibrio fischeri it was “Non-toxic”. For the same compound, the figures for the Activity entry in data set [9] and in data set [10] were “Non-toxic” and 5%, respectively. In addition, the pEC50 in data set [13] was 5.39; in [16] it was 4.96.
Regarding `CCCCCCCCCC(=O)CC(=O)N[C@H]1CCSC1=O`, the Activity was 94% in data set [3]; 0% in [6]; 1% in data set [8]; “Non-toxic” with Pseudomonas aeruginosa; “Non-toxic” with Escherichia coli; “Non-toxic” with Aliivibrio fischeri. Also, the Activity result in [9] was “Non-toxic”; in data set [10], 88%. The pEC50 in data set [13] was 7.04. Also, the inhibition in data set [5] amounted to 99%; in data set [7] it was 92%. Moreover, the half-life in [12] is 82.3 h. Further, the pIC50 in data set [11] was 6.35.
On to `CCCCCC(=O)CC(=O)N[C@H]1CCSC1=O`, for which the inhibition in data set [1] is -8%; in [5], 99%. Besides, the Activity is 0% in [6]; 50% in data set [8]; “Non-toxic” with Pseudomonas aeruginosa; “Non-toxic” in the data set on Escherichia coli; “Non-toxic” in the data set with Aliivibrio fischeri; “Non-toxic” in data set [9]. In addition, in data set [10], the Activity amounted to 3%. Further, the pEC50 in [17] is 4.70. The pIC50 in data set [11] was 6.46.
Consider `O=C(CCc1cc2ccccc2[nH]1)N[C@H]1CCSC1=O`, for which the inhibition in data set [1] was -7%; in data set [2], 16%; in data set [5], 68%. The Activity in data set [3] is 4%; in data set [6], 0%; in data set [8], 0%; in the data set with Pseudomonas aeruginosa, “Non-toxic”; in the data set on Escherichia coli, “Non-toxic”; in the data set on Aliivibrio fischeri it was “Non-toxic”. Also, the Activity result in [9] was “Non-toxic”; in data set [10] it was 10%. Moreover, in [13], the negative-log EC50 (pEC50) is 5.74.
As to `CCCC(=O)CC(=O)N[C@H]1CCSC1=O`, the Activity in data set [3] was 96%; in data set [6], 0%; in data set [8], 1%; with Pseudomonas aeruginosa, “Non-toxic”; with Escherichia coli, “Non-toxic”; with Aliivibrio fischeri, “Non-toxic”. Besides, the Activity result in data set [9] was “Non-toxic”; in data set [10], 76%. In addition, the pEC50 in data set [13] is 6.89; in [14] it was 4.89; in data set [18], 4.89. The values for the inhibition in [5] and in [7] were 62% and 93%, respectively. In addition, in data set [15], the pIC50 was 5.49.
